The record followed here is ChEMBL document CHEMBL5321236, “Fluoro-labelled sp2-iminoglycolipids with immunomodulatory properties” (Eur J Med Chem, 2023).

In data set [1] the target is Mitogen-activated protein kinase 14 (Mus musculus) (UniProt P47811). Nature of the data set: Inhibition of LPS-stimulated p38 alpha phosphorylation in mouse BV-2 cells at 10 uM measured after 15 to 90 mins by Western blot analysis. The following applies: time 15-90 min. Format: cell-based. In a few lines: (§1)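 Bv.2 cells exposed with or without LPS for 15–90 min. Protein extracts run on SDS-PAGE, blotted to PVDF, probed with anti-phospho-p38α MAPK and anti-total p38α MAPK (1:1000), ECL detection. Quantified by densitometry, mean ± SEM, n = 3.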
Mitogen-activated protein kinase 14 (Mus musculus), sequence (P47811 whole entry): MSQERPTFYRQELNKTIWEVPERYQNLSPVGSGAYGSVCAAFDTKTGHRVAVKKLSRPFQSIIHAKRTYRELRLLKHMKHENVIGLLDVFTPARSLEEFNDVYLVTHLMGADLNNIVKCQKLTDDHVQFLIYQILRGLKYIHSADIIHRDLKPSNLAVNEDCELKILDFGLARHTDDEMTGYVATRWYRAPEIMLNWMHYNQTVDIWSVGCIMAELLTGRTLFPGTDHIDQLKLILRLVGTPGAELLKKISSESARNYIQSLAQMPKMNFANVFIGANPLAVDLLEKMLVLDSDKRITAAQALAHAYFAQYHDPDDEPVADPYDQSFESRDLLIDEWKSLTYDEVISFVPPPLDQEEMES
On the technique in general: In western blotting, separated proteins are transferred to a membrane and probed.

In a further data set the test system is HBL-100. Nature of the data set: Growth inhibition of human HBL-100 cells measured after 48 hrs by SRB colorimetric assay. It counts as functional. In a few lines:
(§2)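 NCI-based protocol with sulforhodamine B read-out. Seeded 2500 (A549, HBL-100, HeLa, SW1573), 5000 (T-47D, WiDr, SW1573/P-gp) or 7000 (BJ-hTERT) cells/well. Exposed 48 h to serial decimal dilutions, 0.001–100 μM, from 40 mM DMSO stock. GI50 by NCI formulas; mean of three or more experiments ± SD.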
(Sulforhodamine B stains cellular protein and so reports cell mass.)

Data set [2] concerns HeLa. Nature of the data set: Induction of morphological changes in human HeLa cells assessed as formation of apoptotic bodies at 20 uM measured after 5 hrs by microscopy based analysis. Format: functional, cell-based. In a few lines: (§3)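 HeLa and SW1573 seeded at 100,000 cells/dish. After 24 h, medium switched to phenol-red-free RPMI 1640 and 20 μM added. Label-free holotomographic 3D live imaging of a 236 × 236 μm field, 10–20 cells initially, every 3 min for 15 h. Average dry mass density measured per cell at each cycle; morphology scored against untreated cells.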

The subject of the next data set is A549. Nature of the data set: Growth inhibition of human A549 cells measured after 48 hrs by SRB colorimetric assay. It counts as functional. In a few lines:
as §2

A short description of data set [3]: Resistance factor, ratio of GI50 for growth inhibition of human SW1573 cells overexpressing P-glycoprotein measured after 48 hrs in absence of verapamil to GI50 for growth inhibition of human SW1573 cells measured after 48 hrs in absence of verapamil. Format: functional. In a few lines: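 Resistance factor: GI50 in P-gp-overexpressing SW1573 divided by GI50 in parental SW1573, each from 48 h SRB growth-inhibition assay without verapamil. Values are means of three or more independent experiments.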

Data set [4] addresses Mitogen-activated protein kinase 14 (Mus musculus) (UniProt P47811). The experiment in a line: Inhibition of LPS-stimulated p38 alpha phosphorylation in mouse BV-2 cells at 10 uM measured after 30 mins by Western blot analysis. It counts as cell-based. In a few lines: as §1
For data set [5], the system named is SW1573. The experiment in a line: Induction of apoptosis in human SW1573 cells assessed as membrane blebbing at 20 uM measured upto 15 hrs by microscopy based analysis. It counts as functional, cell-based. The gist of the method:
as §3

Data set [6] relates to SW1573. The experiment in a line: Growth inhibition of human SW1573 cells overexpressing P-glycoprotein measured after 48 hrs in presence of verapamil by SRB colorimetric assay. It counts as functional. The gist of the method: (§4)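 NCI-based protocol with sulforhodamine B read-out. Cells grown in RPMI 1640 with 5% FBS and 1 mM glutamine at 37 °C, 5% CO₂. Seeded 2500 (A549, HBL-100, HeLa, SW1573), 5000 (T-47D, WiDr, SW1573/P-gp) or 7000 (BJ-hTERT) cells/well. Exposed 48 h to serial decimal dilutions, 0.001–100 μM, from 40 mM DMSO stock. GI50 by NCI formulas; mean of three or more experiments ± SD.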

Another data set has as its system hTERT-BJ. The experiment in a line: Growth inhibition of human hTERT-BJ cells measured after 48 hrs by SRB colorimetric assay. It counts as functional. In a few lines: as §4
Data set [7] relates to HeLa. Nature of the data set: Induction of morphological changes in human HeLa cells assessed as membrane rupture at 20 uM measured after 12 hrs by imaging based analysis. Format: functional, cell-based. The gist of the method:
as §3

Data set [8] deals with HeLa. Nature of the data set: Inhibition of colony formation in human HeLa cells assessed as reduction in number of colonies at GI50 concentration measured after 7 days by crystal violet staining based analysis. Format: functional, cell-based. The following applies: time 7.0 day. The gist of the method:
(§5)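 HeLa and SW1573 seeded at 400 cells/well, dosed next day at GI50/3 and GI50 for the given line. Exposed seven days, fixed in methanol, stained with 0.5% w/v crystal violet. Colonies counted by automatic image segmentation.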

Data set [9] concerns SW1573. The experiment in a line: Inhibition of colony formation in human SW1573 cells assessed as reduction in colony size at GI50 concentration measured after 7 days by crystal violet staining based analysis. It counts as functional, cell-based. The settings on record: time 7.0 day. In a few lines: as §5
The test system of data set [10] is HeLa. The experiment in a line: Induction of morphological changes in human HeLa cells assessed as increase in average dry mass density at 20 uM measured after 15 hrs by imaging based analysis. Format: functional, cell-based. In a few lines: as §3
Data set [11] concerns SW1573. The experiment in a line: Inhibition of colony formation in human SW1573 cells assessed as reduction in colony size at one third of GI50 concentration measured after 7 days by crystal violet staining based analysis. Format: functional, cell-based. The settings on record: time 7.0 day. The gist of the method:
as §5

The subject of the next data set is WiDr. The experiment in a line: Growth inhibition of human WiDr cells measured after 48 hrs by SRB colorimetric assay. It counts as functional. The gist of the method: as §2
For data set [12], the system named is HeLa. The experiment in a line: Induction of morphological changes in human HeLa cells at 20 uM measured after 12 hrs by imaging based analysis.
The test system of data set [13] is HeLa. Nature of the data set: Inhibition of colony formation in human HeLa cells assessed as reduction in number of colonies at one third of GI50 concentration measured after 7 days by crystal violet staining based analysis. It counts as functional, cell-based. The settings on record: time 7.0 day. The gist of the method: as §5
Data set [14] concerns BV-2. The experiment in a line: Cytotoxicity against mouse BV-2 cells at 10 uM measured after 24 hr by crystal violet staining based analysis. Format: toxicity, cell-based. The following applies: bv-2, 24 h. The gist of the method: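 Bv.2 cells grown to 70% confluence, exposed 24 h in serum-free medium to 0.1, 1.0, 10 and 25 μM. Fixed with 1% glutaraldehyde, stained with 0.1% crystal violet, dye released in 10% acetic acid, absorbance 590 nm. Mean ± SEM, n ≥ 3 independent experiments.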

For data set [15], the system named is BV-2. Nature of the data set: Protection against LPS induced inflammation in mouse BV-2 cells assessed as decrease in Tnf-alpha mRNA expression at 10 uM incubated for 24 hrs with LPS stimulation by qRT-PCR analysis. (In qPCR the cycle at which signal appears reflects the starting amount.)
Data set [16] relates to HeLa. Nature of the data set: Induction of morphological changes in human HeLa cells assessed as increase in cell shrinkage at 20 uM measured after 12 hrs by imaging based analysis.
Data set [17] has as its system SW1573. Nature of the data set: Inhibition of colony formation in human SW1573 cells assessed as reduction in number of colonies at GI50 concentration measured after 7 days by crystal violet staining based analysis. The settings on record: time 7.0 day. Format: functional, cell-based. In a few lines: as §5
Data set [18] can be described thus: Resistance factor, ratio of GI50 for growth inhibition of human SW1573 cells overexpressing P-glycoprotein measured after 48 hrs in presence of verapamil to GI50 for growth inhibition of human SW1573 cells measured after 48 hrs in presence of verapamil. Format: functional. The gist of the method:
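SW1573 parental and P-gp-overexpressing cells given 48 h exposure to serial dilutions (0.001–100 μM) in medium containing verapamil at a final 10 μM as P-gp transport inhibitor. SRB read-out, GI50 by NCI formulas. Resistance factor taken as GI50 in SW1573/P-gp divided by GI50 in SW1573.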

Data set [19] relates to BV-2. The experiment in a line: Antiinflammatory activity in mouse BV-2 cells assessed as restoration of […] expression level at 10 uM incubated for 24 hrs with LPS stimulation by qRT-PCR analysis. Format: functional, cell-based. In a few lines:
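Bv.2 microglia stimulated with LPS 200 ng/mL with or without compound at 10 μM for 24 h. Arg1 mRNA measured by qRT-PCR, Actinb as housekeeping gene, 2^-ΔΔCT method, fold change relative to basal. n ≥ 4 independent experiments in triplicate.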

Calls of active or inactive are those of the source. The rule behind the calls is not given here.

For orientation: GI50 means the concentration giving 50% growth inhibition. Take `CCCCCCCCCCCCS(=O)(=O)[C@@H]1[C@H](F)[C@@H](O)[C@H](O)[C@H]2COC(=O)N21`: the inhibition result in data set [1] and in data set [4] was “inactive” throughout. The GI50 with HBL-100 came out at 19 µM; in the data set on A549 it was 4.6 µM; in the data set with SW1573 [6], 11 µM; in the data set with hTERT-BJ, 32 µM; in the data set with WiDr, 20 µM. Also, the outcome in the data set with HeLa [2], in the data set on HeLa [7], in the data set on HeLa [10], in the data set on HeLa [12], with BV-2 [15] and with HeLa [16] was Active. In the data set on BV-2 [19], the outcome was Active. The values for the RatioGI50 in data set [3] and in [18] were 1.6 and 0.7, respectively. The result in the data set with SW1573 [5] was inactive. The inhibition entry in the data set on HeLa [8], with SW1573 [9], in the data set with SW1573 [11], in the data set on HeLa [13] and with SW1573 [17] was “Active” each time. Besides, in the data set on BV-2 [14], the Activity entry is “Non-Toxic”.
